How the values were obtained:
Assay type in all cases: cell-based
[1] = system: Neurotensin receptor type 1 (Homo sapiens), P30989 [P133A]; experiment: (§1) Displacement of [3H]SR48692 from human NTR1 extracellular loop 1 P133A mutant expressed in HEK293 cells
Method in brief: (§2)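 Membranes from HEK-293 cells transiently transfected (CaHPO4 method) with wild-type or EL1-mutant hNTR1 cDNA and harvested 48 h post-transfection. Homologous competition binding with 0.8 nM [3H]SR 48692 (81 Ci/mmol), adapted to 96-well format. Curves normalized per receptor, 4–6 experiments in triplicate. Kd and Bmax given with 95% confidence intervals.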

[2] = biological target: Neurotensin receptor type 1 (Homo sapiens, UniProt P30989, P133A); experiment: as §1; method in brief: as §2
[3] = biological target: Neurotensin receptor type 1 (Homo sapiens, UniProt P30989, W134A); experiment: (§3) Displacement of [3H]SR48692 from human NTR1 extracellular loop 1 W134A mutant expressed in HEK293 cells; method in brief: as §2
[4] = system: Neurotensin receptor type 1 (Homo sapiens), P30989 [W134A]; experiment: as §3; method in brief: as §2
[5] = biological target: T1, Neurotensin receptor type 1 (Homo sapiens, UniProt P30989); experiment: Displacement of [3H]SR48692 from wild type human NTR1 expressed in HEK293 cells; method in brief: as §2
[6] = system: Neurotensin receptor type 1 (Homo sapiens), P30989 [W129A]; experiment: (§4) Displacement of [3H]SR48692 from human NTR1 extracellular loop 1 W129A mutant expressed in HEK293 cells; method in brief: as §2
[7] = biological target: Neurotensin receptor type 1 (Homo sapiens, UniProt P30989, W129A); experiment: as §4; method in brief: as §2
[8] = biological target: Neurotensin receptor type 1 (Homo sapiens, UniProt P30989, F136A); experiment: (§5) Displacement of [3H]SR48692 from human NTR1 extracellular loop 1 F136A mutant expressed in HEK293 cells; method in brief: as §2
[9] = system: Neurotensin receptor type 1 (Homo sapiens), P30989 [F136A]; experiment: as §5; method in brief: as §2
[10] = biological target: Neurotensin receptor type 1 (Homo sapiens, UniProt P30989, H131A); experiment: (§6) Displacement of [3H]SR48692 from human NTR1 extracellular loop 1 H131A mutant expressed in HEK293 cells; method in brief: as §2
[11] = system: Neurotensin receptor type 1 (Homo sapiens), P30989 [H131A]; experiment: as §6; method in brief: as §2
[12] = biological target: Neurotensin receptor type 1 (Homo sapiens, UniProt P30989, F127A); experiment: (§7) Displacement of [3H]SR48692 from human NTR1 extracellular loop 1 F127A mutant expressed in HEK293 cells; method in brief: as §2
[13] = system: Neurotensin receptor type 1 (Homo sapiens), P30989 [F127A]; experiment: as §7; method in brief: as §2
[14] = biological target: T1, Neurotensin receptor type 1; experiment: Displacement of [3H]NT(8-13) from wild type human NTR1 expressed in HEK293 cells

T1 sequence (P30989 whole entry): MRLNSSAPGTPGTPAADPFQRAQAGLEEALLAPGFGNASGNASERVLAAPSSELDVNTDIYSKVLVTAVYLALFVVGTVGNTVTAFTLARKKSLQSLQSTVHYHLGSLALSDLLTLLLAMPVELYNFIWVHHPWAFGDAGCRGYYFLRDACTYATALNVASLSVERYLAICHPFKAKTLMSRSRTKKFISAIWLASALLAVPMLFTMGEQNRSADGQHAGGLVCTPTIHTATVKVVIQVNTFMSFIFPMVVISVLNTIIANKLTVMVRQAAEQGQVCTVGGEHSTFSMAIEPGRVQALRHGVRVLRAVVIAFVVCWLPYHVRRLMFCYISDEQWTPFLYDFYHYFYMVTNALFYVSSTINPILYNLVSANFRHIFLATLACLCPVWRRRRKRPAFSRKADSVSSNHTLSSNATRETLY
Chain of Neurotensin receptor type 1 (Homo sapiens, UniProt P30989, F136A) (P30989 whole entry F136A): as the sequence (P30989 whole entry) above, with F136A counted along it
Chain of Neurotensin receptor type 1 (Homo sapiens), P30989 [F136A] (P30989 whole entry F136A): as the sequence (P30989 whole entry) above, with F136A counted along it
Chain of Neurotensin receptor type 1 (Homo sapiens, UniProt P30989, H131A) (P30989 whole entry H131A): as the sequence (P30989 whole entry) above, with H131A counted along it
Chain of Neurotensin receptor type 1 (Homo sapiens), P30989 [H131A] (P30989 whole entry H131A): as the sequence (P30989 whole entry) above, with H131A counted along it
Chain of Neurotensin receptor type 1 (Homo sapiens), P30989 [F127A] (P30989 whole entry F127A): as the sequence (P30989 whole entry) above, with F127A counted along it
Chain of Neurotensin receptor type 1 (Homo sapiens, UniProt P30989, F127A) (P30989 whole entry F127A): as the sequence (P30989 whole entry) above, with F127A counted along it
Chain of Neurotensin receptor type 1 (Homo sapiens, UniProt P30989, W129A) (P30989 whole entry W129A): as the sequence (P30989 whole entry) above, with W129A counted along it
Chain of Neurotensin receptor type 1 (Homo sapiens), P30989 [W129A] (P30989 whole entry W129A): as the sequence (P30989 whole entry) above, with W129A counted along it
Chain of Neurotensin receptor type 1 (Homo sapiens), P30989 [W134A] (P30989 whole entry W134A): as the sequence (P30989 whole entry) above, with W134A counted along it
Chain of Neurotensin receptor type 1 (Homo sapiens, UniProt P30989, W134A) (P30989 whole entry W134A): as the sequence (P30989 whole entry) above, with W134A counted along it
Chain of Neurotensin receptor type 1 (Homo sapiens, UniProt P30989, P133A) (P30989 whole entry P133A): as the sequence (P30989 whole entry) above, with P133A counted along it
Chain of Neurotensin receptor type 1 (Homo sapiens), P30989 [P133A] (P30989 whole entry P133A): as the sequence (P30989 whole entry) above, with P133A counted along it

| Bmax [1] [pmol/mg] | Kd [2] [nM] | Kd [3] [nM] | Bmax [4] [pmol/mg] | Bmax [5] [pmol/mg] | Kd [5] [nM] | Bmax [6] [pmol/mg] | Kd [7] [nM] | Kd [8] [nM] | Bmax [9] [pmol/mg] | Kd [10] [nM] | Bmax [11] [pmol/mg] | Kd [12] [nM] | Bmax [13] [pmol/mg] | Ki [14] [nM] | Compound |
| --- | --- | --- | --- | --- | --- | --- | --- | --- | --- | --- | --- | --- | --- | --- | --- |
| 9.3 | 9.2 | 23 | 10 | 15 | 8.9 | 9.4 | 27 | 33 | 10 | 8.4 | 16 | 19 | 18 | – | COc1cccc(OC)c1-c1cc(C(=O)NC2(C(=O)O)C3CC4CC(C3)CC2C4)nn1-c1ccnc2cc(Cl)ccc12 (stereo not given) [REMINERTANT] |
| – | – | – | – | – | – | – | – | – | – | – | – | – | – | 2.4 | CC[C@H](C)[C@H](NC(=O)[C@H](Cc1ccc(O)cc1)NC(=O)[C@@H]1CCCN1C(=O)[C@H](CCCNC(=N)N)NC(=O)[C@@H](N)CCCNC(=N)N)C(=O)NC1(C(=O)O)C2CC3CC(C2)CC1C3 (stereo not given in full) |

From ChEMBL document CHEMBL1142449 (Bioorg Med Chem, 2008)
